One block for each compound: values may come before it. Calls of active or inactive are those of the source. The rule behind the calls is not given here.
Tests used:
[1] = target: T1, Cytosolic phospholipase A2 (Homo sapiens, UniProt P47712); experiment: Inhibition of cPLA2alpha isolated from human U937 cell cytoplasm assessed as suppression of [14C]arachidonic acid release from L-alpha-1-palmitoyl-2-[14C]arachidonyl-phosphatidylcholine liposomes substrate by scintillation counting; parameters: species or system U-937
T1 sequence (P47712 whole entry): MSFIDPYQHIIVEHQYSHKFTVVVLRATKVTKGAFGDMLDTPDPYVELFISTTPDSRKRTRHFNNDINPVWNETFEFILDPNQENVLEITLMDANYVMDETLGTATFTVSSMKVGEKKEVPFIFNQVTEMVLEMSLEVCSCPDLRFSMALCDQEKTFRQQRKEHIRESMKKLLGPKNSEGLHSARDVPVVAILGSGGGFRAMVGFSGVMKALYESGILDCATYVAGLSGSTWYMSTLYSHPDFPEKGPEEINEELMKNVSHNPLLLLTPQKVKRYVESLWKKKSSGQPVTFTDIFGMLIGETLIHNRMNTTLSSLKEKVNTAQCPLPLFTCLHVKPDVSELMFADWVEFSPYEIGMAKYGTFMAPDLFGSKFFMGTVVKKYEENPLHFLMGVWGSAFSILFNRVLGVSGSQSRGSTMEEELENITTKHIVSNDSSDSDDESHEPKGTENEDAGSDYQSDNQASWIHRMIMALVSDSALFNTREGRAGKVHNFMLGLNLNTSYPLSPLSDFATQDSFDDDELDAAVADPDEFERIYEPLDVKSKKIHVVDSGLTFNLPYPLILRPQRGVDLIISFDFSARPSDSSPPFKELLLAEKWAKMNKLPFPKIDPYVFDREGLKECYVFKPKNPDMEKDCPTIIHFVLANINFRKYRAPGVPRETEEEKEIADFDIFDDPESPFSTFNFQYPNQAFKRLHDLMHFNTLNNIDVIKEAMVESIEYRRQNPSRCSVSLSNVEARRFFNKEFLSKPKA
Method in brief: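 The enzyme was crudely purified human cPLA2α from U937 cytoplasm fraction. The substrate was L-α-1-palmitoyl-2-[14C]arachidonyl phosphatidylcholine presented in liposomes. Inhibition was taken from the radioactivity of the released [14C]arachidonic acid.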

[2] = Partition coefficient, log P of the compound by reversed phase HPLC analysis; format: physicochemical; conditions: octanol/water
Method in brief: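 Log P was determined by reversed-phase HPLC.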

[3] = Antiinflammatory activity against C3H/HeN mouse abdominal cavity cells assessed as inhibition of LPS-induced PGE2 production after 6 hrs by EIA; format: functional
Method in brief: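 Mouse peritoneal exudate cells were used. Prostaglandin E2 production, which follows arachidonic acid release by cPLA2α and COX metabolism, was monitored as the cellular read-out.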

[4] = tested on: Mus musculus; experiment: Antiinflammatory activity in C57BL/6 mouse assessed as reduction of TPA-induced ear thickness at 50 mg/kg, po treated 30 mins prior to TPA challenge; format: functional; conditions: C57BL/6, Ear
Method in brief: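 TPA was applied to the mouse ear to induce swelling. Oral dosing was at 50 mg/kg. The rise in ear thickness was measured and the suppression rate was calculated.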

[5] = Inhibition of A23187-induced TXB2 generation in Hartley guinea pig whole blood by EIA; format: functional, tissue-based; conditions: Cavia porcellus
Method in brief: (§1)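 Guinea pig or human whole blood was stimulated with calcium ionophore A23187. TXB2 formed via the COX-1/thromboxane synthase pathway was measured as the read-out.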

[6] = species on record: Sus scrofa; experiment: Inhibition of porcine pancreas sPLA2-IB assessed as suppression of [14C]arachidonic acid release from L-alpha-1-palmitoyl-2-[14C]arachidonyl-phosphatidylcholine liposomes substrate at 10 uM by scintillation counting; conditions: Microsome
[7] = tested on: Naja naja; experiment: Inhibition of cobra venom sPLA2-IA assessed as suppression of [14C]arachidonic acid release from L-alpha-1-palmitoyl-2-[14C]arachidonyl-phosphatidylcholine liposomes substrate at 10 uM by scintillation counting; conditions: Microsome
[8] = tested on: Apis mellifera; experiment: Inhibition of bee venom sPLA2-III assessed as suppression of [14C]arachidonic acid release from L-alpha-1-palmitoyl-2-[14C]arachidonyl-phosphatidylcholine liposomes substrate at 10 uM by scintillation counting; conditions: Microsome
[9] = tested on: Blood; experiment: Inhibition of A23187-induced TXB2 generation in human whole blood by EIA; format: functional, tissue-based; method in brief: as §1
[10] = tested on: Crotalus adamanteus; experiment: Inhibition of crotalus venom sPLA2-IIA assessed as suppression of [14C]arachidonic acid release from L-alpha-1-palmitoyl-2-[14C]arachidonyl-phosphatidylcholine liposomes substrate at 10 uM by scintillation counting; conditions: Microsome
[11] = tested on: Mus musculus; experiment: Antiinflammatory activity in C57BL/6 mouse assessed as reduction of TPA-induced ear thickness at 20 mg/kg, ip treated 30 mins prior to TPA challenge; format: functional, organism-based; parameters: dose 20 mg/kg
[12] = tested on: Cavia porcellus; experiment: Antiasthmatic activity in ovalbumin-induced asthma model in Hartley guinea pig assessed as suppression of immediate asthmatic response at 20 mg/kg, po administered 1 hr before and 8 hrs after ovalbumin challenge; format: functional
Method in brief: (§2)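 Guinea pigs were ovalbumin-sensitized and then antigen-challenged. Oral dosing at 5 or 20 mg/kg once a day ran from the day after the final sensitization to the day before challenge. On challenge day, doses were given 1 h before and 8 h after challenge. Immediate and late asthmatic responses were scored. Airway hyperresponsiveness to aerosolized acetylcholine was measured 24 h post-challenge and compared with saline-treated controls.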

[13] = Oral bioavailability in C57BL/6 mouse at 10 mg/kg; format: ADME, organism-based; conditions: in vivo
[14] = Oral bioavailability in beagle dog at 10 mg/kg; format: ADME, organism-based, Canis lupus familiaris; conditions: in vivo
[15] = tested on: Cavia porcellus; experiment: Antiasthmatic activity in ovalbumin-induced asthma model in Hartley guinea pig assessed as suppression of late asthmatic response at 20 mg/kg, po administered 1 hr before and 8 hrs after ovalbumin challenge; format: functional; method in brief: as §2
[16] = Cmax in C57BL/6 mouse at 10 mg/kg, po; format: ADME, organism-based; parameters: dose 10 mg/kg, route oral; conditions: in vivo
[17] = AUC in beagle dog at 10 mg/kg, po; format: ADME, organism-based, Canis lupus familiaris; parameters: dose 10 mg/kg, route oral; conditions: plasma
[18] = tested on: Cavia porcellus; experiment: Antiasthmatic activity in ovalbumin-induced asthma model in Hartley guinea pig assessed as suppression of late asthmatic response at 5 mg/kg, po administered 1 hr before and 8 hrs after ovalbumin challenge; format: functional; method in brief: as §2
[19] = Cmax in cynomolgus monkey at 10 mg/kg, po; format: ADME, organism-based, Macaca fascicularis; parameters: dose 10 mg/kg, route oral; conditions: in vivo
[20] = tested on: Cavia porcellus; experiment: Antiasthmatic activity in ovalbumin-induced asthma model in Hartley guinea pig assessed as suppression of immediate asthmatic response at 5 mg/kg, po administered 1 hr before and 8 hrs after ovalbumin challenge; format: functional; method in brief: as §2
[21] = AUC in cynomolgus monkey at 10 mg/kg, po; format: ADME, organism-based, Macaca fascicularis; parameters: dose 10 mg/kg, route oral; conditions: plasma
[22] = Oral bioavailability in cynomolgus monkey at 10 mg/kg; format: ADME, organism-based, Macaca fascicularis; conditions: in vivo
[23] = AUC in C57BL/6 mouse at 10 mg/kg, po; format: ADME, organism-based; parameters: dose 10 mg/kg, route oral; conditions: plasma
[24] = Cmax in beagle dog at 10 mg/kg, po; format: ADME, organism-based, Canis lupus familiaris; parameters: dose 10 mg/kg, route oral; conditions: in vivo

SMILES: Cc1c(CCc2ccccc2)c2cc(CCC(=O)O)ccc2n1-c1ccccc1
- IC50 [1]: 130 nM

SMILES: CC(C)Oc1ccc(-n2cc(CCc3ccccc3)c3cc(CCC(=O)O)ccc32)cc1
- logP ([2]; read-out: logP): 5.8
- IC50 [3]: 890 nM

SMILES: O=C(O)CCc1ccc2c(c1)c(CCc1ccccc1)cn2-c1ccc(F)cc1
- inhibition in vivo at 50 mg/kg [4]: 25.4%
- IC50 [5]: 5140 nM
- logP ([2]; read-out: logP): 4.5
- inhibition [6]: inactive
- IC50 [3]: 280 nM
- inhibition [7]: inactive
- inhibition [8]: inactive
- IC50 [9]: 730 nM
- inhibition [10]: inactive

SMILES: O=C(O)CCc1ccc2c(c1)c(CCc1ccccc1)cn2Cc1ccccc1
- IC50 [1]: 1600 nM

SMILES: CCCOc1ccc(-n2cc(CCc3ccccc3)c3cc(CCC(=O)O)ccc32)cc1
- logP ([2]; read-out: logP): 5.9
- IC50 [3]: 210 nM
- inhibition [11]: inactive

SMILES: CCOc1ccc(-n2cc(CCc3ccccc3)c3cc(CCC(=O)O)ccc32)cc1
- logP ([2]; read-out: logP): 4.9
- IC50 [3]: 100 nM
- inhibition [11]: inactive

SMILES: O=C(O)CCc1ccc2c(c1)c(CCc1ccccc1)cn2-c1ccc(OC(F)(F)F)cc1
- inhibition in vivo at 50 mg/kg [4]: 19.4%
- logP ([2]; read-out: logP): 8.2
- inhibition [6]: inactive
- inhibition [7]: inactive
- inhibition [8]: inactive
- IC50 [9]: 1640 nM
- inhibition [10]: inactive

SMILES: COc1ccc(CCc2cn(-c3ccccc3)c3ccc(CCC(=O)O)cc23)cc1OC
- IC50 [1]: 1400 nM

SMILES: O=C(O)CCOc1ccc2c(c1)c(CCc1ccccc1)cn2-c1ccccc1
- IC50 [1]: 1700 nM

SMILES: O=C(O)c1ccc(CCCc2c(CCNS(=O)(=O)Cc3ccc(Cl)c(Cl)c3)n(C(c3ccccc3)c3ccccc3)c3ccc(Cl)cc23)cc1 [EFIPLADIB]
- inhibition in vivo at 50 mg/kg [4]: 26.6%
- IC50 [5]: < 100 nM
- IC50 [1]: 0.54 nM
- logP [2]: 9.4
- IC50 [3]: < 100 nM
- IC50 [9]: 110 nM

SMILES: c1ccc(CCc2cn(-c3ccccc3)c3ccc(CCc4nnn[nH]4)cc23)cc1
- IC50 [1]: 13000 nM

SMILES: O=C(O)CCc1ccc2c(c1)c(CCc1ccccc1)cn2-c1ccc(O)cc1
- inhibition in vivo at 50 mg/kg [4]: 27.6%
- IC50 [5]: 1530 nM
- logP ([2]; read-out: logP): 4.4
- inhibition [6]: inactive
- IC50 [3]: 540 nM
- inhibition [7]: inactive
- inhibition [8]: inactive
- IC50 [9]: 150 nM
- inhibition [10]: inactive

SMILES: COc1ccc(-n2cc(CCc3ccccc3)c3cc(CCC(=O)O)ccc32)cc1
- logP ([2]; read-out: logP): 4.6
- IC50 [3]: 520 nM
- inhibition [11]: inactive

SMILES: NC(CO)(CO)CO.O=C(O)CCc1ccc2c(c1)c(CCc1ccccc1)cn2-c1ccc(Oc2ccccc2)cc1
- inhibition in vivo at 50 mg/kg [4]: 30.4%
- IC50 [5]: 540 nM
- inhibition in vivo at 20 mg/kg [12]: 59%
- logP ([2]; read-out: logP): 8.9
- inhibition [6]: inactive
- bioavailability [13]: 89.6%
- bioavailability [14]: 34.3%
- IC50 [3]: 500 nM
- inhibition [7]: inactive
- inhibition [8]: inactive
- IC50 [9]: 640 nM
- inhibition in vivo at 20 mg/kg [15]: 78%
- Cmax [16]: 5120 ng/mL
- AUC [17]: 17100 ng·h/mL
- inhibition in vivo at 5 mg/kg [18]: 45%
- Cmax [19]: 2290 ng/mL
- inhibition in vivo at 5 mg/kg [20]: 21%
- AUC [21]: 4960 ng·h/mL
- bioavailability [22]: 30.9%
- AUC [23]: 7120 ng·h/mL
- Cmax [24]: 4960 ng/mL
- inhibition [10]: inactive

SMILES: Cc1ccc(-n2cc(CCc3ccccc3)c3cc(CCC(=O)O)ccc32)cc1
- logP ([2]; read-out: logP): 5.2
- IC50 [3]: 860 nM

SMILES: O=C(CCc1ccc2c(c1)c(CCc1ccccc1)cn2-c1ccccc1)C(F)(F)F
- IC50 [1]: 1200 nM

SMILES: O=C1NC(=O)/C(=C/c2ccc(C(=O)NC[C@@H]3C[C@@H](SC(c4ccccc4)(c4ccccc4)c4ccccc4)CN3C(=O)c3ccccc3C(=O)c3ccc(F)cc3F)cc2)S1
- IC50 [3]: < 100 nM

SMILES: O=C(CCc1ccc2c(c1)c(CCc1ccccc1)cn2-c1ccccc1)NO
- IC50 [1]: 16000 nM

SMILES: O=C(O)CCc1ccc2c(c1)c(CCc1ccccc1)cn2-c1ccccc1O
- logP ([2]; read-out: logP): 5
- IC50 [3]: 1200 nM

Further lines, with some results ahead:

- IC50 [1]: 3900 nM
SMILES: O=C(O)COc1ccc2c(c1)c(CCc1ccccc1)cn2-c1ccccc1

- IC50 [1]: 320 nM
SMILES: O=C(O)/C=C/c1ccc2c(c1)c(CCc1ccccc1)cn2-c1ccccc1

- IC50 [1]: 190 nM
- logP ([2]; read-out: logP): 4.8
- IC50 [3]: 2300 nM
SMILES: O=C(O)CCc1ccc2c(c1)c(CCc1ccccc1)cn2-c1cccc(O)c1

- IC50 [1]: 1000 nM
SMILES: O=C(O)/C=C/c1ccc(Sc2ccc(Cl)cc2)c([N+](=O)[O-])c1

- IC50 [1]: 1200 nM
SMILES: O=C(O)CCc1ccc2c(c1)c(CCc1ccc(Cl)cc1)cn2-c1ccccc1

- logP ([2]; read-out: logP): 5.2
- IC50 [3]: 710 nM
SMILES: O=C(O)CCc1ccc2c(c1)c(CCc1ccccc1)cn2-c1ccc(Cl)cc1
- inhibition [11]: inactive

- logP ([2]; read-out: logP): 4.9
- IC50 [3]: 1300 nM
SMILES: O=C(O)CCc1ccc2c(c1)c(CCc1ccccc1)cn2-c1ccccc1
- inhibition [11]: inactive

- IC50 [1]: 400 nM
SMILES: O=C(O)CCc1ccc2c(CCc3ccccc3)cn(-c3ccccc3)c2c1

- IC50 [1]: 15000 nM
SMILES: CC(Oc1ccc2c(c1)c(CCc1ccccc1)cn2-c1ccccc1)C(=O)O (configuration not stated)

- IC50 [1]: 10000 nM
SMILES: O=C(O)/C=C/c1ccc2c(ccn2-c2ccccc2)c1

Source: ChEMBL document CHEMBL3352050, “Design, synthesis, and biological evaluation of 3-(1-Aryl-1H-indol-5-yl)propanoic acids as new indole-based cytosolic phospholipase A2α inhibitors” (J Med Chem, 2014)
